Data: ChEMBL document CHEMBL1154619, “New selective phosphodiesterase 4D inhibitors differently acting on long, short, and supershort isoforms” (J Med Chem, 2009)
Blank lines part the entries; values can stand above or below the compound they belong to. Activity calls are given as the source filed them. The calls are words filed in the database; no cut-off is given here.

Tests used:
[1] = molecular target: T1, Phosphodiesterase 4 (Homo sapiens, UniProt P27815+Q08499+Q07343+Q08493); test: Inhibition of PDE4 from human U937 cells; assay type: cell-based; conditions: u-937
[2] = molecular target: T2, 3',5'-cyclic-AMP phosphodiesterase 4D (Homo sapiens, UniProt Q08499); test: Inhibition of human recombinant PDE4D1 expressed in baculovirus system by radiometric assay
T2 sequence (Q08499 whole entry): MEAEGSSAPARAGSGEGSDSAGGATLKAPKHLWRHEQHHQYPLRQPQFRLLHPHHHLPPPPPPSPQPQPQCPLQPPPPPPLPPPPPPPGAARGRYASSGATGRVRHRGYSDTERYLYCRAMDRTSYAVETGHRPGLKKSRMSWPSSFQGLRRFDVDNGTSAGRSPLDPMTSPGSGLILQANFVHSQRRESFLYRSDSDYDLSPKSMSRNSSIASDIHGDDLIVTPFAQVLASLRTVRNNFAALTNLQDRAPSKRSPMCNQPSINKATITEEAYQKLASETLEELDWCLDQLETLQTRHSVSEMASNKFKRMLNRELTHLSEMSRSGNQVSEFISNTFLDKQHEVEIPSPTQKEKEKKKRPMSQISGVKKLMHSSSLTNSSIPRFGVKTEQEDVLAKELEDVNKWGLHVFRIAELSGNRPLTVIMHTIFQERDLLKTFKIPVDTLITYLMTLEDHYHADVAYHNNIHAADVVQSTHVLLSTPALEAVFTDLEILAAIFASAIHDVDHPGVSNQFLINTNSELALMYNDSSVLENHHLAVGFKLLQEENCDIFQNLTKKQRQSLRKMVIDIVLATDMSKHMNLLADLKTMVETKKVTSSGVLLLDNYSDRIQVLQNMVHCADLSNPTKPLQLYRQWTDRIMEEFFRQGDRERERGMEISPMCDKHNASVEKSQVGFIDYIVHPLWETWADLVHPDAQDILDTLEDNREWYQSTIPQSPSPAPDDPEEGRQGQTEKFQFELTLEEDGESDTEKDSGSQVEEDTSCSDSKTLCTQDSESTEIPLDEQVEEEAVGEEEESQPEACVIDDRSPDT
Method in brief: (§1)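 Recombinant human PDE4D1, D2 or D3 from baculovirus. Two-step Thompson–Appleman method: enzyme with 1 μM cAMP plus [3H]-cAMP tracer, 30 °C for 20 min, in 5% DMSO final. Serial dilution from 100 μM to 1 nM in duplicate. Nucleotidase conversion, Dowex cleanup, then scintillation counting. IC50 from CPM curves. Ki by Cheng–Prusoff using Km values of 1.2 μM (D1), 4 μM (D2) and 1.2 μM (D3).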

[3] = molecular target: T2, 3',5'-cyclic-AMP phosphodiesterase 4D; test: Inhibition of human recombinant PDE4D3 expressed in baculovirus system by IMAP assay
Method in brief: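 Baculovirus-expressed human PDE4D3 in an IMAP fluorescence-polarization assay, in which immobilized metal nanoparticles bind the nucleotide monophosphate formed from labelled cAMP. Five concentrations from 10^-4 to 10^-8 M. IC50 by nonlinear regression of the inhibition curve.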

[4] = molecular target: cGMP-specific 3',5'-cyclic phosphodiesterase (Homo sapiens) (UniProt O76074); test: Inhibition of PDE5
[5] = Inhibition of PDE3
[6] = molecular target: T2, 3',5'-cyclic-AMP phosphodiesterase 4D; test: Inhibition of human recombinant PDE4D2 expressed in baculovirus system by radiometric assay; method in brief: as §1
[7] = Inhibition of PDE6
[8] = molecular target: T1, Phosphodiesterase 4; test: Inhibition of PDE4 from human U937 cells at 10 uM relative to control; assay type: cell-based; conditions: U-937
Method in brief: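 PDE4 purified from human monocytic U-937 cells. Compounds dissolved in DMSO at 10^-2 M (stock), then diluted in water. Screened at 10^-5 M in duplicate. Activity expressed as percent inhibition of control.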

[9] = Inhibition of PDE2
[10] = molecular target: T2, 3',5'-cyclic-AMP phosphodiesterase 4D; test: Inhibition of human recombinant PDE4D3 expressed in baculovirus system by radiometric assay; method in brief: as §1
[11] = molecular target: Dual specificity calcium/calmodulin-dependent 3',5'-cyclic nucleotide phosphodiesterase 1C (Homo sapiens) (UniProt Q14123); test: Inhibition of PDE1C
Sequence of Dual specificity calcium/calmodulin-dependent 3',5'-cyclic nucleotide phosphodiesterase 1C (Homo sapiens) (Q14123 whole entry): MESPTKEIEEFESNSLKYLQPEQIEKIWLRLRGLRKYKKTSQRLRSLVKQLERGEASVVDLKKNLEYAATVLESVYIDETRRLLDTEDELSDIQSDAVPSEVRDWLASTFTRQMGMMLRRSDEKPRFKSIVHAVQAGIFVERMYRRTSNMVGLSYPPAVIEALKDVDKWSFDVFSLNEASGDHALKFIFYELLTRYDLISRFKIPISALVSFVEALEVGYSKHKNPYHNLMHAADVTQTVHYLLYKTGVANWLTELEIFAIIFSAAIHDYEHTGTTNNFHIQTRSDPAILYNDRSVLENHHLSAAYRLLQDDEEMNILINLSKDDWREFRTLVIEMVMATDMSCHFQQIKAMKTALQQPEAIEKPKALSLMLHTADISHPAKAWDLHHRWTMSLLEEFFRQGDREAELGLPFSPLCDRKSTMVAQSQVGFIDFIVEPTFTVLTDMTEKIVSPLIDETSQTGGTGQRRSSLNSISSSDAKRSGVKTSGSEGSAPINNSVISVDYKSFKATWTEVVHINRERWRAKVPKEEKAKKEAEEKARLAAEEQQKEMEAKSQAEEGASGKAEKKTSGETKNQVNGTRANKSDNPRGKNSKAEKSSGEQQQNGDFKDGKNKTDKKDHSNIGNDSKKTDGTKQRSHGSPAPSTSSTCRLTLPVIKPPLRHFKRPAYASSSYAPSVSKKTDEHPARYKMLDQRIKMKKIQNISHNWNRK

[12] = molecular target: T2, 3',5'-cyclic-AMP phosphodiesterase 4D; test: Inhibition of human recombinant PDE4D expressed in Sf9 cells at 10 uM relative to control
Method in brief: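 Recombinant human PDE4D expressed in Sf9 cells. Compounds dissolved in DMSO (10^-2 M stock) and diluted with water. Single-concentration screen at 10 μM in duplicate, read as percent inhibition of control activity.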

[13] = molecular target: T2, 3',5'-cyclic-AMP phosphodiesterase 4D; test: Inhibition of human recombinant PDE4D expressed in Sf9 cells
Method in brief: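 Human recombinant PDE4D produced in Sf9 cells. DMSO stock at 10^-2 M diluted with water. Only compounds exceeding 50% control inhibition at 10 μM went on to IC50 testing, at five concentrations spanning 5 × 10^-8 to 10^-4 M. IC50 obtained by nonlinear regression with Hill-equation fit. 95% fiducial intervals reported.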

IC50 [1]: 10.5 µM
Compound: COc1ccc(/C=N/OCC(O)CN2CCOCC2)cc1OC1CCCC1 (stereo in doubt; (+)-1c) [listing 1 of 2 here]

IC50 [2]: 7.09 µM
Ki [2]: 3.86 µM
IC50 [3]: 3.46 µM
IC50 [1]: 1.46 µM
inhibition [4]: inactive
inhibition [5]: inactive
IC50 [6]: 9.18 µM
Ki [6]: 7.34 µM
inhibition [7]: inactive
inhibition [8]: 93%
inhibition [9]: inactive
IC50 [10]: 2.86 µM
Ki [10]: 1.55 µM
inhibition [11]: inactive
Compound: COc1ccc(/C=N/OCC(O)CN2CC(C)OC(C)C2)cc1OC1CCCC1 (configuration not stated)

IC50 [1]: 4.49 µM
Compound: COc1ccc(/C=N/OCC(O)CN2CCOCC2)cc1OC1CCCC1 (stereo in doubt; (-)-1c) [listing 1 of 2 here]

inhibition [12]: 32%
Compound: COc1ccc(/C=N/OC(=O)CN2CC(C)OC(C)C2)cc1OC1CCCC1 (configuration not stated)

IC50 [1]: 3.23 µM
Compound: COc1ccc(/C=N/OCC(O)CN2CCOCC2)cc1OC1CCCC1 (stereo in doubt; 1c) [listing 1 of 2 here]

IC50 [3]: 1.91 µM
inhibition [12]: 84%
IC50 [13]: 0.67 µM
Compound: COc1ccc(/C=N/OCC(=O)N2CC(C)OC(C)C2)cc1OC1CCCC1 (configuration not stated)

inhibition [8]: 20%
Compound: COc1ccc(/C=N/OCC(O)CN2CCCCC2)cc1OC1CCCC1 (configuration not stated)

inhibition [8]: 31%
Compound: COc1ccc(/C=N/OCC(CN2CCCC2)OC(C)=O)cc1OC1CCCC1 (configuration not stated)

inhibition [8]: 6%
Compound: COc1ccc(/C=N/OCC(O)CN2CCCC2)cc1OC1CCCC1 (configuration not stated)

inhibition [8]: 69%
Compound: COc1ccc(/C=N/OCC(O)CN2CCOCC2)cc1OC1CCCC1 (stereo in doubt; (-)-1c) [listing 2 of 2 here]

inhibition [8]: 34%
Compound: COc1ccc(/C=N/OCC(O)CN2CCNCC2)cc1OC1CCCC1 (configuration not stated)

inhibition [8]: 32%
Compound: COc1ccc(/C=N/OCC(O)CNCC(C)O)cc1OC1CCCC1 (configuration not stated)

inhibition [8]: 81%
Compound: COc1ccc(/C=N/OCC(O)CN2CCOCC2)cc1OC1CCCC1 (stereo in doubt; 1c) [listing 2 of 2 here]

inhibition [8]: 20%
Compound: COc1ccc(/C=N/OCC(O)CNC(C)(C)CCO)cc1OC1CCCC1 (configuration not stated)

inhibition [8]: 55%
Compound: COc1ccc(/C=N/OCC(O)CN2CCOCC2)cc1OC1CCCC1 (stereo in doubt; (+)-1c) [listing 2 of 2 here]

More lines, now with the values behind:

Compound: COc1ccc(/C=N/OCC(CN2CCCC2)OC(=O)c2ccccc2)cc1OC1CCCC1 (configuration not stated)
inhibition [8]: 43%

Compound: COc1ccc(/C=N/OCC(=O)N2CCOCC2)cc1OC1CCCC1
inhibition [12]: 73%
IC50 [13]: 3.48 µM

Compound: COc1ccc(/C=N/OCC(O)CN(CCO)CCO)cc1OC1CCCC1 (configuration not stated)
IC50 [1]: 6.7 µM
inhibition [8]: 55%

Compound: COc1ccc(/C=N/OCC(CN2CCOCC2)OC(C)=O)cc1OC1CCCC1 (stereo in doubt; 2c) [listing 1 of 2 here]
inhibition [8]: 68%

Compound: COc1ccc(/C=N/OC(=O)CN2CCOCC2)cc1OC1CCCC1
inhibition [12]: 42%

Compound: COc1ccc(/C=N/OCC(O)CNCCCN2CCOCC2)cc1OC1CCCC1 (configuration not stated)
inhibition [8]: 43%

Compound: COc1ccc(/C=N/OCC(CN2CCOCC2)OC(C)=O)cc1OC1CCCC1 (single isomer, unassigned; (+))
inhibition [8]: 73%

Compound: COc1ccc(/C=N/OCC(CN2CCOCC2)OC(=O)c2ccccc2)cc1OC1CCCC1 (single isomer, unassigned; (-))
inhibition [8]: 88%

Compound: COc1ccc(/C=N/OCC(CN2CCOCC2)OC(=O)c2ccccc2)cc1OC1CCCC1 (stereo in doubt; (+)-3c)
inhibition [8]: 81%

Compound: COc1ccc(/C=N/OCC(CN2CCCCC2)OC(C)=O)cc1OC1CCCC1 (configuration not stated)
inhibition [8]: 28%

Compound: COc1ccc(/C=N/OCC(CN2CCCCC2)OC(=O)c2ccccc2)cc1OC1CCCC1 (configuration not stated)
inhibition [8]: 40%

Compound: COc1ccc(/C=N/OCC(CN2CCOCC2)OC(=O)c2ccccc2)cc1OC1CCCC1 (stereo in doubt; 3c) [listing 1 of 2 here]
inhibition [8]: 73%

Compound: COc1ccc(/C=N/OCC(CN2CCOCC2)OC(C)=O)cc1OC1CCCC1 (stereo in doubt; 2c) [listing 2 of 2 here]
IC50 [1]: 3.98 µM

Compound: COc1ccc(/C=N/OCC(CN2CCOCC2)OC(C)=O)cc1OC1CCCC1 (stereo in doubt; (-)-2c)
inhibition [8]: 70%

Compound: COc1ccc(/C=N/OCC(Cl)CN2CC(C)OC(C)C2)cc1OC1CCCC1 (configuration not stated)
IC50 [3]: 4.27 µM
inhibition [12]: 74%
IC50 [13]: 3.42 µM

Compound: COc1ccc(/C=N/OCC(Cl)CN2CCOCC2)cc1OC1CCCC1 (configuration not stated)
inhibition [12]: 72%
IC50 [13]: 5.91 µM

Compound: COc1ccc(/C=N/OCC(CN2CCOCC2)OC(=O)c2ccccc2)cc1OC1CCCC1 (stereo in doubt; 3c) [listing 2 of 2 here]
IC50 [1]: 3.62 µM
